Here are results for 1 compound from ChEMBL document CHEMBL1122881, “A dipeptide derived from kainic and L-glutamic acids: a selective antagonist of amino acid induced neuroexcitation with anticonvulsant properties” (1985).

What all share (format): functional
The species named for test [1] is Rattus norvegicus. Nature of the test: Compound (1 mM) to block the increase in the permeability of the neuronal sodium ions in rat striatum slices by excitatory 0.5 mM of L-GLutamic acid. The method in brief: (§1)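 Values are percent of the efflux increase given by the agonist alone (100%), as mean ± standard deviation of at least triplicate experiments. Difference from control was tested by variance analysis.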

For test [2], the species on record is Rattus norvegicus. Nature of the test: Compound (1 mM) to block the increase in the permeability of the neuronal sodium ions in rat striatum slices by excitatory 30 uM of N-methyl-D-aspartic acid. The method in brief:
as §1

The species named for test [3] is Rattus norvegicus. Nature of the test: Compound (1 mM) to block the increase in the permeability of the neuronal sodium ions in rat striatum slices by excitatory 0.1 M of Quis qulalic acid. Conditions: in the assay text read “0.1 mM” for “0.1 M”. Summed up: as §1
The species entered for test [4] is Rattus norvegicus. Nature of the test: Compound (1 mM) to block the increase in the permeability of the neuronal sodium ions in rat striatum slices by excitatory 0.1 mM of Kainic Acid. Summed up:
as §1

For another test, the species on record is Mus musculus. Briefly: Effective dose required to protect mice from picrotoxin-induced seizures. Summed up:
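CD1 mice of either sex (20–30 g), unanaesthetised, received 5 μL of drug in phosphate-buffered saline pH 7.4, or vehicle, icv (1 mm posterior, 1 mm lateral to bregma, 2.6 mm deep). Picrotoxin 3 mg/kg was given iv in the tail vein 10 min later. Stage 5 seizures were scored over 30 min, with at least 8 mice per group, and ED50 was calculated.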

Regarding `C=C(C)[C@H]1CN[C@H](C(=O)O)[C@H]1CC(=O)NC(CCC(=O)O)C(=O)O` (stereo not given in full), the Mean response in the test listed under Rattus norvegicus [1] came out at 90; in the test filed under Rattus norvegicus [2], 16; in the test filed under Rattus norvegicus [3] it was 69; in the test filed under Rattus norvegicus [4] it was 84. The compound also displayed an ED50 in the test listed under Mus musculus of 0.17 µM.
